Assays:
MT4 = assay: Antiproliferative activity against human MT4 cells after 96 hrs by MTT assay; assay type: functional, cell-based; conditions: MT4, 96 h
In short: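 Exponentially growing MT-4 cells (CD4+ human T-cells carrying integrated HTLV-1 genome), seeded at 1×10^5 cells/mL in RPMI-1640 with 10% FCS and antibiotics. Serial dilutions of compound (DMSO stock 100 mM, diluted in medium), 37 °C, 5% CO₂, 96 h. Viability read by MTT. 50% inhibition versus untreated controls by linear regression. Mean ± SD of three independent determinations.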

HL-60(TB) = assay: Growth inhibition of human HL-60(TB) cells after 48 hrs by sulforhodamine B assay; assay type: functional; conditions: HL-60, 48 h
In short: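 NCI 60-cell-line screen, HL-60(TB) included. Compound given at five 10-fold dilutions from 10^-4 to 10^-8 M. Cells exposed for the last 48 h of a 72 h incubation. Growth or viability estimated by sulforhodamine B protein assay. GI50 is the concentration giving 50% growth inhibition. Values outside the tested range are reported as greater or less than the highest or lowest concentration.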

K562 = assay: Growth inhibition of human K562 cells after 48 hrs by sulforhodamine B assay; assay type: functional; conditions: K562, 48 h
In short: (§1)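 NCI 60-cell-line screen. Compounds tested at five 10-fold dilutions from 10^-4 to 10^-8 M. Cells exposed for the last 48 h of a 72 h incubation, growth estimated by sulforhodamine B protein assay. GI50 is the concentration giving 50% growth inhibition. Values beyond the tested range are expressed as greater or lesser than the extreme concentration.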

[1] = Growth inhibition of human MOLT4 cells after 48 hrs by sulforhodamine B assay; assay type: functional; conditions: MOLT-4, 48 h; in short: as §1
[2] = Growth inhibition of human RPMI8226 cells after 48 hrs by sulforhodamine B assay; assay type: functional; conditions: RPMI-8226, 48 h
SR = assay: Growth inhibition of human SR cells after 48 hrs by sulforhodamine B assay; assay type: functional
A549 = assay: Growth inhibition of human A549 cells after 48 hrs by sulforhodamine B assay; assay type: functional; conditions: A549, 48 h; in short: as §1
HOP-62 = assay: Growth inhibition of human HOP62 cells after 48 hrs by sulforhodamine B assay; assay type: functional; conditions: HOP-62, 48 h; in short: as §1
[3] = Growth inhibition of human HOP92 cells after 48 hrs by sulforhodamine B assay; assay type: functional; conditions: HOP-92, 48 h; in short: as §1
NCI-H226 = assay: Growth inhibition of human NCI-H226 cells after 48 hrs by sulforhodamine B assay; assay type: functional; conditions: NCI-H226, 48 h; in short: as §1
NCI-H23 = assay: Growth inhibition of human NCI-H23 cells after 48 hrs by sulforhodamine B assay; assay type: functional; conditions: NCI-H23, 48 h; in short: as §1
NCI-H322M = assay: Growth inhibition of human NCI-H322M cells after 48 hrs by sulforhodamine B assay; assay type: functional; in short: as §1
NCI-H460 = assay: Growth inhibition of human NCI-H460 cells after 48 hrs by sulforhodamine B assay; assay type: functional; conditions: NCI-H460, 48 h; in short: as §1
[4] = Growth inhibition of human COLO205 cells after 48 hrs by sulforhodamine B assay; assay type: functional; conditions: COLO 205, 48 h; in short: as §1
HCT-116 = assay: Growth inhibition of human HCT116 cells after 48 hrs by sulforhodamine B assay; assay type: functional; conditions: HCT-116, 48 h; in short: as §1
HCT-15 = assay: Growth inhibition of human HCT15 cells after 48 hrs by sulforhodamine B assay; assay type: functional; conditions: HCT-15, 48 h; in short: as §1
HT-29 = assay: Growth inhibition of human HT-29 cells after 48 hrs by sulforhodamine B assay; assay type: functional; conditions: HT-29, 48 h; in short: as §1
KM12 = assay: Growth inhibition of human KM12 cells after 48 hrs by sulforhodamine B assay; assay type: functional; conditions: KM12, 48 h; in short: as §1
SW-620 = assay: Growth inhibition of human SW620 cells after 48 hrs by sulforhodamine B assay; assay type: functional; conditions: SW-620, 48 h
SF-268 = assay: Growth inhibition of human SF268 cells after 48 hrs by sulforhodamine B assay; assay type: functional; conditions: SF-268, 48 h
[5] = Growth inhibition of human SF295 cells after 48 hrs by sulforhodamine B assay; assay type: functional; conditions: SF-295, 48 h
[6] = Growth inhibition of human SF539 cells after 48 hrs by sulforhodamine B assay; assay type: functional; conditions: SF-539, 48 h
SNB-19 = assay: Growth inhibition of human SNB19 cells after 48 hrs by sulforhodamine B assay; assay type: functional; conditions: SNB-19, 48 h
SNB-75 = assay: Growth inhibition of human SNB75 cells after 48 hrs by sulforhodamine B assay; assay type: functional; conditions: SNB-75, 48 h
U-251 = assay: Growth inhibition of human U251 cells after 48 hrs by sulforhodamine B assay; assay type: functional; conditions: U-251, 48 h
M14 = assay: Growth inhibition of human M14 cells after 48 hrs by sulforhodamine B assay; assay type: functional; conditions: M14, 48 h; in short: as §1
MDA-MB-435 = assay: Growth inhibition of human MDA-MB-435 cells after 48 hrs by sulforhodamine B assay; assay type: functional; conditions: MDA-MB-435, 48 h; in short: as §1
SK-MEL-2 = assay: Growth inhibition of human SK-MEL-2 cells after 48 hrs by sulforhodamine B assay; assay type: functional; conditions: SK-MEL-2, 48 h
SK-MEL-28 = assay: Growth inhibition of human SK-MEL-28 cells after 48 hrs by sulforhodamine B assay; assay type: functional; conditions: SK-MEL-28, 48 h
SK-MEL-5 = assay: Growth inhibition of human SK-MEL-5 cells after 48 hrs by sulforhodamine B assay; assay type: functional; conditions: SK-MEL-5, 48 h
UACC-62 = assay: Growth inhibition of human UACC62 cells after 48 hrs by sulforhodamine B assay; assay type: functional; conditions: UACC-62, 48 h
IGROV-1 = assay: Growth inhibition of human IGROV1 cells after 48 hrs by sulforhodamine B assay; assay type: functional; conditions: IGROV-1, 48 h; in short: as §1
OVCAR-3 = assay: Growth inhibition of human OVCAR3 cells after 48 hrs by sulforhodamine B assay; assay type: functional; conditions: OVCAR-3, 48 h; in short: as §1
[7] = Growth inhibition of human NCI-ADR-RES cells after 48 hrs by sulforhodamine B assay; assay type: functional; in short: as §1
SK-OV-3 = assay: Growth inhibition of human SKOV3 cells after 48 hrs by sulforhodamine B assay; assay type: functional; conditions: SK-OV-3, 48 h
786-0 = assay: Growth inhibition of human 786-0 cells after 48 hrs by sulforhodamine B assay; assay type: functional; conditions: 786-0, 48 h; in short: as §1
A498 = assay: Growth inhibition of human A498 cells after 48 hrs by sulforhodamine B assay; assay type: functional; conditions: A498, 48 h; in short: as §1
CAKI-1 = assay: Growth inhibition of human CAKI-1 cells after 48 hrs by sulforhodamine B assay; assay type: functional; conditions: CAKI-1, 48 h; in short: as §1
[8] = Growth inhibition of human RXF393 cells after 48 hrs by sulforhodamine B assay; assay type: functional; conditions: RXF 393, 48 h
SN12C = assay: Growth inhibition of human SN12C cells after 48 hrs by sulforhodamine B assay; assay type: functional
PC-3 = assay: Growth inhibition of human PC3 cells after 48 hrs by sulforhodamine B assay; assay type: functional; conditions: PC-3, 48 h
DU-145 = assay: Growth inhibition of human DU145 cells after 48 hrs by sulforhodamine B assay; assay type: functional; conditions: DU-145, 48 h; in short: as §1
MCF7 = assay: Growth inhibition of human MCF7 cells after 48 hrs by sulforhodamine B assay; assay type: functional; conditions: MCF7, 48 h; in short: as §1
MDA-MB-231 = assay: Growth inhibition of human MDA-MB-231 cells after 48 hrs by sulforhodamine B assay; assay type: functional; conditions: MDA-MB-231, 48 h; in short: as §1
[9] = Growth inhibition of human Hs 578T cells after 48 hrs by sulforhodamine B assay; assay type: functional; in short: as §1
T47D = assay: Growth inhibition of human T47D cells after 48 hrs by sulforhodamine B assay; assay type: functional
MDA-MB-468 = assay: Growth inhibition of human MDA-MB-468 cells after 48 hrs by sulforhodamine B assay; assay type: functional; conditions: MDA-MB-468, 48 h; in short: as §1

Q: Which results are given for `COc1ccc(-c2[nH]c3ccc(OC)cc3c2C=C(C#N)C#N)cc1`?
A: EC50 (MT4): 0.3 µM; GI50 (HL-60(TB)): 0.363 µM; GI50 (K562): 0.345 µM; GI50 [1]: 0.369 µM; GI50 [2]: 5.1 µM; GI50 (SR): 0.152 µM; GI50 (A549): 3.8 µM; GI50 (HOP-62): 3.3 µM; GI50 [3]: 23 µM; GI50 (NCI-H226): 1.5 µM; GI50 (NCI-H23): 2 µM; GI50 (NCI-H322M): 0.38 µM; GI50 (NCI-H460): 0.472 µM; GI50 [4]: 0.291 µM; GI50 (HCT-116): 0.487 µM; GI50 (HCT-15): 0.778 µM; GI50 (HT-29): 0.407 µM; GI50 (KM12): 0.59 µM; GI50 (SW-620): 0.579 µM; GI50 (SF-268): 1.7 µM; GI50 [5]: 0.306 µM; GI50 [6]: 0.774 µM; GI50 (SNB-19): 13.7 µM; GI50 (SNB-75): 0.593 µM; GI50 (U-251): 0.635 µM; GI50 (M14): 0.308 µM; GI50 (MDA-MB-435): 0.122 µM; GI50 (SK-MEL-2): 5.9 µM; GI50 (SK-MEL-28): 1.7 µM; GI50 (SK-MEL-5): 0.324 µM; GI50 (UACC-62): 0.357 µM; GI50 (IGROV-1): 5.8 µM; GI50 (OVCAR-3): 0.424 µM; GI50 [7]: 0.403 µM; GI50 (SK-OV-3): 0.892 µM; GI50 (786-0): 14.3 µM; GI50 (A498): 0.075 µM; GI50 (CAKI-1): 0.392 µM; GI50 [8]: 5.5 µM; GI50 (SN12C): 15.9 µM; GI50 (PC-3): 0.342 µM; GI50 (DU-145): 0.917 µM; GI50 (MCF7): 0.385 µM; GI50 (MDA-MB-231): 1.3 µM; GI50 [9]: 0.513 µM; GI50 (T47D): 2.6 µM; GI50 (MDA-MB-468): 0.503 µM

— ChEMBL document CHEMBL3616442, “Unconventional Knoevenagel-type indoles: Synthesis and cell-based studies for the identification of pro-apoptotic agents” (Eur J Med Chem, 2015)
